Series [1] is described as follows: Clearance in rat at 0.5 mg/kg, iv. The class given is ADME, organism-based. The conditions noted are these: in vivo.
Series [2] is described as follows: Half life in rat at 0.5 mg/kg, iv. The class given is ADME, organism-based. The conditions noted are these: in vivo.
Series [3] can be described thus: Oral bioavailability in rat at 5 mg/kg. The class given is ADME, organism-based. The conditions noted are these: in vivo.
The target in series [4] is Cytochrome P450 2C9 (Homo sapiens, UniProt P11712). Nature of the series: Inhibition of CYP2C9 (unknown origin) using […] as substrate. It is filed as ADME.
Chain of Cytochrome P450 2C9 (P11712 whole entry): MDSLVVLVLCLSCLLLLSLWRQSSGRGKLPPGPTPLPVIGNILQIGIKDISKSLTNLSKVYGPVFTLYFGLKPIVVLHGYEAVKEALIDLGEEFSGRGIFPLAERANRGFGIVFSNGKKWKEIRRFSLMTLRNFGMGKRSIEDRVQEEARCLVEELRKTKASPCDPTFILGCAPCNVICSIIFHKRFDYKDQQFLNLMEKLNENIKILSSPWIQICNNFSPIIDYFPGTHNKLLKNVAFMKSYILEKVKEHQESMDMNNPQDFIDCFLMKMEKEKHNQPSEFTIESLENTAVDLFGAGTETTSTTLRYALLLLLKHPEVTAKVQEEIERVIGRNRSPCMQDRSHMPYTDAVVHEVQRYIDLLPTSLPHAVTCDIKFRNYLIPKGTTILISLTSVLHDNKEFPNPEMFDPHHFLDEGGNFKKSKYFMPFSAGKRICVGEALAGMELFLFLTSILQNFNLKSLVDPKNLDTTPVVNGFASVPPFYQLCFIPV
In series [5] the target is T1, Glucocorticoid receptor (Canis lupus familiaris, UniProt A0A8C0QLS2).
T1 sequence (A0A8C0QLS2 whole entry): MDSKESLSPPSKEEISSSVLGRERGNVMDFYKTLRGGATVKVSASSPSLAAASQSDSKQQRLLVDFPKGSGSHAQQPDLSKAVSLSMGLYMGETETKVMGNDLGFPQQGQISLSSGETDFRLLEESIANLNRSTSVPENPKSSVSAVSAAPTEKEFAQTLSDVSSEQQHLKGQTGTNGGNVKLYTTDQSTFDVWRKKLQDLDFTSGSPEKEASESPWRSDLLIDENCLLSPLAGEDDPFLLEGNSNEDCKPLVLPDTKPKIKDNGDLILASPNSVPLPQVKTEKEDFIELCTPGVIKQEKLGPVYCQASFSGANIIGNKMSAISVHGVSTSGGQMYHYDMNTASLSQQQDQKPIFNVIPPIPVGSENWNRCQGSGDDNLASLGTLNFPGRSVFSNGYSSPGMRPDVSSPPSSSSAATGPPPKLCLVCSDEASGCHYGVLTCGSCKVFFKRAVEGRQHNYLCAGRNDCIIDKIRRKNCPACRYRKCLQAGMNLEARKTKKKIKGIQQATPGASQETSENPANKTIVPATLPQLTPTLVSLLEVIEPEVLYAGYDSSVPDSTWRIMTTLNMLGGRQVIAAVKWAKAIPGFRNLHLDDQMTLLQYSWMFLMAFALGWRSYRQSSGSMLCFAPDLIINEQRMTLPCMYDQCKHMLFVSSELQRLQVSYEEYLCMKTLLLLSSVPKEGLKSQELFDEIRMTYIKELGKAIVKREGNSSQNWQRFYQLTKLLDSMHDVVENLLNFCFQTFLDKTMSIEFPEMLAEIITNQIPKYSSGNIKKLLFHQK
The series can be described thus: Antagonist activity at GR in dog PBMC assessed as reduction in dexamethasone-induced GILZ gene expression incubated for 6 hrs by RT-qPCR method. The class given is cell-based. On the technique in general: Real-time PCR tracks product formation cycle by cycle.

The target of series [6] is T2, Glucocorticoid receptor (Sus scrofa) (UniProt Q9N1U3).
T2 sequence (whole entry): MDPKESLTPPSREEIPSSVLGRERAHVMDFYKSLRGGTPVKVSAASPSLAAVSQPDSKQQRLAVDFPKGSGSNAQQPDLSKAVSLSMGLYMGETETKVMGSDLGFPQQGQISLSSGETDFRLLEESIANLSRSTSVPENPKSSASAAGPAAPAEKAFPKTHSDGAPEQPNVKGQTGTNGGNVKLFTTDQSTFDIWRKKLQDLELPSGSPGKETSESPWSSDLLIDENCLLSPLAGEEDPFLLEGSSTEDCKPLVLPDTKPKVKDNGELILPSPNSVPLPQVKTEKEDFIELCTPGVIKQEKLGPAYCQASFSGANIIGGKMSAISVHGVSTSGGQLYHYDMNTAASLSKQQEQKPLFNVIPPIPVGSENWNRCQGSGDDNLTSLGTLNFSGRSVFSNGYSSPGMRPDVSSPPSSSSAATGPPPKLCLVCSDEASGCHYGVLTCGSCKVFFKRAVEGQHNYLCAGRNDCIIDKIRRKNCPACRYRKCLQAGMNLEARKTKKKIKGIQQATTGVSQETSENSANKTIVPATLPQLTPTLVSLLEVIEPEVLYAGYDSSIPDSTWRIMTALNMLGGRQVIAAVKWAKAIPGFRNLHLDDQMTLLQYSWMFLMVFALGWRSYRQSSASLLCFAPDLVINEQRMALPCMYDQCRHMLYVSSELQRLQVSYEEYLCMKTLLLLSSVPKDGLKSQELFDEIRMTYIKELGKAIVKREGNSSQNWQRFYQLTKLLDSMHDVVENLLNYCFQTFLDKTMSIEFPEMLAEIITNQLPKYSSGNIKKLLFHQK
Nature of the series: (§1) Antagonist activity at GR in mini pig PBMC assessed as reduction in dexamethasone-induced GILZ gene expression incubated for 24 hrs by RT-qPCR method. The class given is cell-based.

Series [7] addresses T3, Glucocorticoid receptor (Sus scrofa, UniProt Q9N1U3).
T3 sequence (Q9N1U3 whole entry): T2 sequence (whole entry)
The description is as §1. The class given is cell-based.

The target of series [8] is T3, Glucocorticoid receptor. Nature of the series: Antagonist activity at GR in mini pig PBMC assessed as reduction in dexamethasone-induced FKBP5 gene expression incubated for 24 hrs by RT-qPCR method. The class given is cell-based.
Series [9] in a line: Unbound plasma concentration in nude mouse xenografted with human OVCAR5 cells at 25 to 75 mg/kg, po dosed as gavage and measured after 6 hrs. The class given is ADME, organism-based. The conditions noted are these: in vivo. An outline of the steps:
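OVCAR5 xenograft mice received dexamethasone 0.5 mg/kg by intraperitoneal injection with or without a single oral gavage dose of the antagonist at 25, 50 or 75 mg/kg. Tumors and plasma collected 6 h later. Tumor FKBP5 mRNA measured by RT-qPCR. Unbound plasma concentration of the antagonist determined, n = 4 mice per group. FKBP5 effects tested by one-way ANOVA with Dunnett's test versus the vehicle group.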
(Xenograft models place foreign cells or tissue in a host animal.)

The test system of series [10] is OVCAR-5. Nature of the series: Antitumor activity against human OVCAR5 cells xenografted in chronic cortisol treated nude mouse assessed as reduction in tumor volume at 75 mg/kg, po BID dosed via gavage. It is filed as functional, organism-based. An outline of the steps:
(§2)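 Cortisol given in drinking water at 100 mg/L before tumor implantation and throughout the study. Mice bearing established OVCAR5 xenografts, n = 10 per group. Gemcitabine 100 mg/kg and carboplatin 60 mg/kg given every 3 days for 4 doses. Antagonist given at 75 mg/kg twice daily by oral gavage for the whole study. Tumor volume tracked, mean ± SEM, with significance assessed on day 21.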

Series [11] deals with OVCAR-5. Nature of the series: Potentiation of gemcitabine-induced antitumor activity against human OVCAR5 cells xenografted in chronic cortisol treated nude mouse assessed as reduction in tumor volume at 75 mg/kg, po BID dosed via gavage co-treated with gencitabine at 100 mg/kg dosed every 3 days for 4 doses. It is filed as functional, organism-based. A digest of the protocol: as §2

Data on one compound can be found in ChEMBL document CHEMBL4145686, “Discovery of a Potent and Selective Steroidal Glucocorticoid Receptor Antagonist (ORIC-101)” (J Med Chem, 2018).

The source made the active and inactive calls.

What is called clearance is a measure of how efficiently the substance is removed, as volume per time. Lower therefore signals a low capacity for elimination. As usually defined, the half-life is the time needed for the level to fall by half in the phase considered. Read a low half-life as fast loss. As usually defined, the bioavailability is dose-corrected exposure relative to a reference, in per cent. Higher therefore signals good availability. A word on the IC50: it is the concentration that gives 50% inhibition. On to `CC(C)N(C)c1ccc([C@H]2C[C@@]3(C)[C@@H](CC[C@@]3(O)C#CC(C)(C)C)[C@@H]3CCC4=CC(=O)CC[C@@H]4[C@H]32)cc1`, for which the clearance in series [1] was 31.7 mL/min/kg. In series [2], this compound had a half-life of 4.4 h. Besides, in series [3], the bioavailability was 24%. Also, the IC50 is more than 10000 nM in series [4], 34.3 nM in series [5], 181 nM in series [7] and 39.3 nM in series [8]. Also, the inhibition entry in [6] is “Dose-dependent effect”. Further, the Cp(f) in [9] was 20 to 120 nM. The TGI result in [10] is “inactive”. The outcome in [11] was Active.
